Assay outcomes deposited in PubChem BioAssay by several laboratories.
ADAM17 inh = ADAM17 inhibitors, primary screen, biochemical, QFRET; 0.83% of 370,000 active; recombinant ADAM17, EDANS/DABCYL FRET peptide cleavage; inhibition, % at 6.95 µM;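 active = inhibition above the mean of compounds lying between control limits plus 3 SD, set per campaign, cut at about 8.5% in these data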
NRP1-CendR mod = modulators of CendR peptide binding to NRP-1, primary screen, biochemical, fluorescence polarization, uHTS; 0.85% of 360,000 active; FAM-RPARPAR peptide binding to NRP-1; Neuropilin-1 (Homo sapiens), O14786; AID 602438, 2012; inhibition, % at 25 µM;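 active = inhibition or corrected inhibition above about 18%, plus a signal ratio from 0.5 to 1.5, limit read from the data, passing the limit was not always enough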
ADAM10 inh = human ADAM10 inhibitors, primary screen, biochemical, QFRET, HTS | Disintegrin and metalloproteinase domain-containing protein 10 (Homo sapiens), O14672 | recombinant ADAM10, EDANS/DABCYL FRET peptide cleavage, 3 h | inhibition, % at 7 µM | 0.62% of 370,000 active;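 active = inhibition above a per-campaign cutoff equal to the mean of compounds falling between control-based bounds plus 3 SD, cut at about 20% in these data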
Target sequence (O14672 214-748 limits assumed): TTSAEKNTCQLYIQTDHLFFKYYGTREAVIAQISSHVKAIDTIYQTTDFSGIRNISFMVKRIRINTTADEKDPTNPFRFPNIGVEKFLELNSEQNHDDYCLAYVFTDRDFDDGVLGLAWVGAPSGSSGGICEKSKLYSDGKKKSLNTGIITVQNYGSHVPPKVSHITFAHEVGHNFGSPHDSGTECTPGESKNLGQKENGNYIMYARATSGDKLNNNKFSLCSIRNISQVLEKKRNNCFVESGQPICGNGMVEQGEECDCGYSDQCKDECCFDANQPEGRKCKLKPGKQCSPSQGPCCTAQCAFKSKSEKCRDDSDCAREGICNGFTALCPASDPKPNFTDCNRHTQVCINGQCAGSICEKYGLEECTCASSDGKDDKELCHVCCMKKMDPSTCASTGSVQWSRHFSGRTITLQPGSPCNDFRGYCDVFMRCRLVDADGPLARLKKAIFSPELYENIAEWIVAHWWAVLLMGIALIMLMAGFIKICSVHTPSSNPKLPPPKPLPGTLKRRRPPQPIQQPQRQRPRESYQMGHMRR
FAS TE block = FAS thioesterase domain inhibitors, primary screen, biochemical, fluorescence intensity, uHTS. Fatty acid synthase (Homo sapiens), P49327. recombinant FAS-TE, OMFH fluorogenic substrate, fluorescence endpoint. inhibition, % at 15 µM. 0.67% of 360,000 active. AID 602261, 2012;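 active = compounds whose normalised, plate-corrected inhibition of enzyme fluorescence in the single-dose primary screen is 50% or more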
Arr AP2 block = inhibitors of beta-arrestin/AP2 binding, primary screen, biochemical, GPCR trafficking, flow cytometry; beta-arrestin 1 C-terminal peptide binding to AP2 beta2-adaptin appendage (human); FITC-arrestin peptide / GST-AP2 beads; AP2 beta2 appendage carries R879A mutation; inhibition, % at 10 µM; 0.31% of 340,000 active; AID 504490, 2011;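 active = inhibition above a set limit, near 3 SD of compounds lacking own fluorescence, cut at about 54% in these data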
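Measured by: flow cytometry, FL1 (488/535 nm); Material: AP2 appendage R879A on GSH beads; Evaluation: percent response; Timing: pre-incubation 12 min, peptide binding 1 h, room temperature; Also added: 50 nM FITC-arrestin peptide; Medium: PBS with 0.05% Tween 20 and 0.1% BSA.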
CaV13 FRET inh = Disruptors of the CACNA1D IQ motif to Ca2+-dependent inactivation inhibitor domain association, primary screening, Förster resonance energy transfer in intact living …. AID 743397. 0.098% of 340,000 active. HEK cells, CFP/YFP FRET ICDI-IQ, plate reader, 10 min; percent FRET-ratio fall versus neutral wells. inhibition, % at 12.3 µM;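 active = mean replicate inhibition of at least 30% and at least 1% of replicates passing that level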
FAS-TE conf = FAS thioesterase domain inhibitors, confirmation, biochemical, fluorescence intensity, single concentration; shares compounds with FAS TE block; recombinant FAS-TE, OMFH fluorogenic substrate; inhibition, % at 15 µM; 45% of 2,300 active;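 active = compounds inhibiting the enzyme by at least 50% at 15 µM in any one of the replicates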
ADAM10 confirm = human ADAM10 inhibitors, confirmation, biochemical, QFRET, triplicate | shares compounds with ADAM10 inh | ADAM10 QFRET peptide cleavage, EDANS fluorescence | inhibition, % at 6.95 µM | 1% of 2,100 active | AID 743208, 2013;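 active = inhibition above about 20% chosen separately for each screening run, limit read from the data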
ADAM17 ctr = ADAM17 inhibitors, counter-screen for ADAM10 exosite inhibitor project, biochemical, QFRET, high throughput. shares compounds with ADAM10 inh. ADAM17 QFRET peptide cleavage, EDANS fluorescence. inhibition, % at 6.95 µM. 0.5% of 2,100 active. AID 743214, 2013;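 active = mean triplicate inhibition above the solvent-only control wells' mean plus 3 SD, cut at about 12% in these data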
Each line names hits and unclear results; the compound was inactive in the other large screens (follow-up assays come after a bar, where shown). A selection: hits, their analogues and other compounds. The true share with any hit is near 2.9%.

COc1cccc(C(=O)NCCN2CCC3(CC2)C(=O)NCN3c2ccccc2)c1	none (no result: NRP1-CendR mod, FAS TE block, Arr AP2 block)
O=C1NCN(c2ccccc2)C12CCN(C(c1cc3ccccc3o1)c1nnnn1-c1ccc3c(c1)OCCO3)CC2 (configuration not stated)	FAS TE block 74 (no result: Arr AP2 block) | FAS-TE conf inactive
COc1ccc(-n2nnnc2C(c2ccccc2)N2CCC(n3c(=O)[nH]c4ccccc43)CC2)cc1 (configuration not stated)	none (no result: Arr AP2 block)
Cc1cccc(C)c1-n1nnnc1C(c1ccccc1OC(F)(F)F)N1CCC(n2c(=O)[nH]c3ccccc32)CC1 (configuration not stated)	FAS TE block 54 (no result: Arr AP2 block) | FAS-TE conf inactive
COc1ccc(C(c2nnnn2-c2c(C)cccc2C)N2CCC(n3c(=O)[nH]c4ccccc43)CC2)cc1 (configuration not stated)	ADAM17 inh 9.7, ADAM10 inh 23, FAS TE block 62 (no result: Arr AP2 block) | FAS-TE conf 35 | ADAM10 confirm inactive | ADAM17 ctr inactive
C[C@H]1CNCCN1c1ccc(N2CC[C@H](O)C2)c(C#N)c1	none (no result: NRP1-CendR mod, FAS TE block, Arr AP2 block)
Cc1cc(=O)oc2cc(OCC(=O)N3C[C@H]4C[C@@H](C3)c3cccc(=O)n3C4)c(Cl)cc12	none (no result: CaV13 FRET inh)
COc1ccc2nc(-c3ccc(CN4CCC(n5c(=O)[nH]c6cc(Cl)ccc65)CC4)cc3)c(-c3ccccc3)nc2c1	none (no result: NRP1-CendR mod, FAS TE block, Arr AP2 block)
CC(C)n1c(=O)c(C=Nc2cccc([N+](=O)[O-])c2)c(O)n(CCc2ccccc2)c1=O	FAS TE block 57 | FAS-TE conf inactive
O=[N+]([O-])c1ccc(NCc2ccc(Cl)cc2)c2ccncc12	FAS TE block 73 | FAS-TE conf 58
Cc1cc(N2CCNC[C@H]2C)ccc1N1CCN[C@@H](C)C1	none (no result: NRP1-CendR mod, FAS TE block, Arr AP2 block, CaV13 FRET inh)
CCOC(=O)C1=C(C(=O)OCC)C2(c3ccccc3)c3ccccc3C1(C)N2C (configuration not stated)	none (no result: NRP1-CendR mod, FAS TE block, Arr AP2 block)
Cc1ccccc1-c1ccc2c(c1)C1c3c(-c4ccccc4)nnn3-c3ccccc3C(=O)N1CC2 (configuration not stated)	FAS TE block 79 (no result: Arr AP2 block) | FAS-TE conf inactive
Cc1cccc(C)c1-n1nnnc1C(c1cc2ccccc2o1)N1CCC(n2c(=O)[nH]c3ccccc32)CC1 (configuration not stated)	FAS TE block 81 (no result: Arr AP2 block) | FAS-TE conf inactive
O=c1[nH]c2cc(Cl)ccc2n1C1CCN(Cc2ccc(-c3nc4ccccc4nc3-c3ccccc3)cc2)CC1	none (no result: NRP1-CendR mod, FAS TE block, Arr AP2 block)
COc1cccc(C(c2nnnn2-c2ccc3c(c2)OCCO3)N2CCC(n3c(=O)[nH]c4ccccc43)CC2)c1OC (configuration not stated)	ADAM10 inh 21, FAS TE block 72 (no result: Arr AP2 block) | FAS-TE conf inactive | ADAM10 confirm inactive | ADAM17 ctr inactive
COc1ccc(C(c2nnnn2-c2c(C)cccc2C)N2CCC3(CC2)C(=O)NCN3c2ccccc2)cc1 (configuration not stated)	FAS TE block 50 (no result: Arr AP2 block) | FAS-TE conf inactive
O=c1[nH]c2ccccc2n1C1CCN(C(c2cccc3ccccc23)c2nnnn2Cc2ccccc2)CC1 (configuration not stated)	FAS TE block 80 (no result: Arr AP2 block) | FAS-TE conf inactive
CC(C)(C)n1nnnc1C(c1cccc2ccccc12)N1CCC2(CC1)C(=O)NCN2c1ccccc1 (configuration not stated)	FAS TE block 77 (no result: Arr AP2 block) | FAS-TE conf inactive
COc1ccccc1N	none (no result: NRP1-CendR mod, FAS TE block, Arr AP2 block, CaV13 FRET inh)
Cc1[nH]n(-c2ccccc2)c(=O)c1C(c1ccc([N+](=O)[O-])cc1)c1c(C)[nH]n(-c2ccccc2)c1=O	FAS TE block 85 (no result: ADAM17 inh, ADAM10 inh, CaV13 FRET inh) | FAS-TE conf 79
C=CCCC(NC(=O)OCc1ccccc1)P(=O)(Oc1ccccc1)Oc1ccccc1 (configuration not stated)	none (no result: NRP1-CendR mod, FAS TE block, Arr AP2 block, CaV13 FRET inh)
O=[N+]([O-])c1ccc(C(c2ccc([N+](=O)[O-])cc2)c2ccc([N+](=O)[O-])cc2)cc1	none
O=c1[nH]c2ccccc2n1C1CCN(C(c2ccccc2OC(F)(F)F)c2nnnn2-c2ccc3c(c2)OCCO3)CC1 (configuration not stated)	ADAM17 inh 15, ADAM10 inh 33, FAS TE block 83 (no result: Arr AP2 block) | FAS-TE conf inactive | ADAM10 confirm inactive | ADAM17 ctr inactive
O=c1[nH]c2ccccc2n1C1CCN(C(c2cc3ccccc3o2)c2nnnn2Cc2ccccc2)CC1 (configuration not stated)	ADAM10 inh 23, FAS TE block 61 (no result: Arr AP2 block) | FAS-TE conf inactive | ADAM10 confirm inactive | ADAM17 ctr inactive
CC(C)n1c(=O)c(C=Nc2ccc(S(N)(=O)=O)cc2)c(O)n(Cc2ccco2)c1=O	none
O=C1NCN(c2ccccc2)C12CCN(C(c1cccc3ccccc13)c1nnnn1-c1ccc3c(c1)OCCO3)CC2 (configuration not stated)	FAS TE block 88 (no result: Arr AP2 block) | FAS-TE conf inactive
O=c1[nH]c2ccccc2n1C1CCN(C(c2cccs2)c2nnnn2-c2ccc3c(c2)OCCO3)CC1 (configuration not stated)	ADAM10 inh 20, FAS TE block 63 (no result: Arr AP2 block) | FAS-TE conf inactive | ADAM10 confirm inactive | ADAM17 ctr inactive
O=C1NCN(c2ccccc2)C12CCN(C(c1ccccc1)c1nnnn1-c1ccc3c(c1)OCCO3)CC2 (configuration not stated)	none (no result: Arr AP2 block)
